Publication PMC9673116 (Poultry Science, 2022)
Where two headings read alike, the source gives them in different places.

How the values were obtained:
[1] = Pharmacokinetic study of orally administered florfenicol in chicken; format: in vivo; conditions: female, HY-Line Brown, plasma, po, 20 mg/kg
chicken BCRP = conditions: ref Zhang et al., 2018; cited from earlier work
[2] = Arbor Acres broilers, ref Liu et al., 2018; cited from earlier work
BCRP = experiment: Mitoxantrone accumulation assay; format: cell-based, chicken
How it was run: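 Hepatocytes isolated from livers of 14-day-old Arbor Acres broiler embryos, grown in M199 with transferrin, penicillin and streptomycin (37°C, 5% CO2). Exposed 24 h to CXR agonist alone or with BCRP inhibitor; untreated cells served as negative control. All wells then loaded with mitoxantrone 1 h, trypsinized, washed 3× PBS. Intracellular fluorescence read by flow cytometry at 633 nm excitation. At least 3 independent experiments, mean ± SD.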

[3] = ref Anadon et al., 2008; cited from earlier work
CYP2H1 mRNA [4] = experiment: RT-PCR analysis of CYP2H1 mRNA in chicken primary hepatocytes; format: cell-based; conditions: 500 µM metyrapone 24 h
How it was run: (§1)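 Primary broiler-embryo hepatocytes grown to 70% confluency in 6-well plates. Transfected 24 h with CXR-targeting or scrambled control siRNA, then exposed to CXR agonist 24 h. Total RNA extracted with TRIzol and reverse-transcribed. Target mRNA quantified by SYBR Green real-time PCR against β-actin, 2^−ΔΔCt method. Three independent experiments, mean ± SD.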

ABCG2 mRNA [5] = experiment: RT-PCR analysis of ABCG2 mRNA in chicken primary hepatocytes; format: cell-based; conditions: hepatocytes transfected with siCXR, 500 µM metyrapone 24 h
How it was run: as §1

BCRP protein [6] = experiment: Western blot analysis of BCRP protein expression in chicken primary hepatocytes; format: cell-based
How it was run: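 Primary hepatocytes exposed 24 h to a range of CXR agonist concentrations, or siRNA-knocked-down first (CXR-targeting vs scrambled) and then agonist-treated 24 h. Lysed in RIPA, protein by BCA, separated on 5–12% SDS-PAGE, transferred to PVDF. Blocked with 5% milk 1 h. Probed overnight at 4°C with anti-BCRP 1:500 and anti-β-tubulin 1:5,000, then secondary 1:4,000 1 h at 37°C. ECL detection; densitometry normalized to β-tubulin.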

CYP2H1 mRNA [7] = experiment: RT-PCR analysis of CYP2H1 mRNA in tissues of chickens treated with metyrapone; format: in vivo; conditions: metyrapone single oral 150 mg per chicken, 24 h
How it was run: (§2)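 Twelve third-week-old chickens of similar weight in two groups of 6: untreated, or a single oral CXR agonist dose of 150 mg per chicken. Killed by CO2 asphyxiation 24 h later. Tissues snap-frozen and stored −70°C. RNA extracted with TRIzol and reverse-transcribed. mRNA quantified by SYBR Green real-time PCR with β-actin reference, 2^−ΔΔCt. Mean ± SD.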

ABCG2 mRNA [8] = experiment: RT-PCR analysis of ABCG2 mRNA in tissues of chickens treated with metyrapone; format: in vivo; conditions: metyrapone single oral 150 mg per chicken, 24 h
How it was run: as §2

BCRP protein [9] = format: in vivo; conditions: metyrapone single oral 150 mg per chicken, 24 h
How it was run: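 Third-week-old chickens (6 per group), untreated or given a single oral CXR agonist dose of 150 mg per chicken, killed by CO2 24 h later. Tissues snap-frozen. Protein extracted with RIPA and quantified by BCA. Separated by 5–12% SDS-PAGE, blotted to PVDF. Probed with anti-BCRP 1:500 and anti-β-tubulin 1:5,000 overnight at 4°C. ECL detection; densitometry normalized to β-tubulin.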

SMILES: CS(=O)(=O)c1ccc([C@@H](O)[C@@H](CF)NC(=O)C(Cl)Cl)cc1 [Florfenicol, florfenicol]
- Vd/F [1]: 0.24 ± 0.05 L/kg
- half-life [1]: 2.13 ± 0.45 h
- Transport by chicken BCRP (chicken BCRP): actively transported
- Absorption upon coadministration of gefitinib (a BCRP inhibitor) [2]: more extensively absorbed

SMILES: COc1ccc2c3c([nH]c2c1)[C@H](CC(C)C)N1C(=O)[C@H](CCC(=O)OC(C)(C)C)NC(=O)[C@@H]1C3 [Ko143]
- Effect on metyrapone-induced mitoxantrone efflux activity (BCRP; cotreatment of Ko143 with 500 µM metyrapone): reversed

SMILES: CC1(C)S[C@@H]2[C@H](NC(=O)[C@H](N)c3ccccc3)C(=O)N2[C@H]1C(=O)O [ampicillin]
- Transport by chicken BCRP (chicken BCRP): actively transported

SMILES: CCN1CCN(c2cc3c(cc2F)c(=O)c(C(=O)O)cn3C2CC2)CC1 [enrofloxacin]
- Transport by chicken BCRP (chicken BCRP): actively transported

SMILES: CS(=O)(=O)c1ccc([C@@H](O)[C@H](N)CF)cc1 [florfenicol amine]
- Eliminated by renal excretion as metabolite florfenicol amine [3]: 25%

SMILES: CC(C)(C(=O)c1cccnc1)c1cccnc1 [metyrapone, Metyrapone]
- Induction of CYP2H1 mRNA upon metyrapone treatment, CXR expression vector (CYP2H1 mRNA [4]; hepatocytes transfected with CXR expression vector): 5.1 fold
- Induction of CYP2H1 mRNA by metyrapone after knockdown of CXR (CYP2H1 mRNA [4]; hepatocytes transfected with siCXR): 0.5 fold
- Induction of ABCG2 at the mRNA level by metyrapone after knockdown of CXR (ABCG2 mRNA [5]): 0.7 fold
- Induction of ABCG2 at the protein level by metyrapone after knockdown of CXR (BCRP protein [6]; hepatocytes transfected with siCXR, 500 µM metyrapone 24 h): 0.7 fold
- BCRP protein expression, fold vs negative control cells (BCRP protein [6]; increasing concentrations of metyrapone, 24 h, chicken primary hepatocytes): up to 2.8 fold
- Intracellular mitoxantrone fluorescence lower than in untreated cells (BCRP; 500 µM metyrapone pretreatment 24 h, 5 µM mitoxantrone 1 h, P < 0.01): 33%
- CYP2H1 mRNA expression increase (CYP2H1 mRNA [7]; duodenum): 5.6 fold
- Effect on expression of CYP2H1 (CYP2H1 mRNA [7]; ileum): did not influence
- CYP2H1 mRNA expression increase (CYP2H1 mRNA [7]; jejunum): 1.7 fold
- CYP2H1 mRNA expression increase (CYP2H1 mRNA [7]; kidney): 8 fold
- CYP2H1 mRNA expression increase (CYP2H1 mRNA [7]; liver): 3.6 fold
- ABCG2 mRNA expression increase (ABCG2 mRNA [8]; duodenum): 1.8 fold
- Effect on expression of ABCG2 (ABCG2 mRNA [8]; ileum): did not influence
- ABCG2 mRNA expression increase (ABCG2 mRNA [8]; jejunum): 1.6 fold
- ABCG2 mRNA expression increase (ABCG2 mRNA [8]; kidney): 2.2 fold
- ABCG2 mRNA expression increase (ABCG2 mRNA [8]; liver): 2.1 fold
- BCRP protein expression increase (BCRP protein [9]; duodenum): 1.4 fold
- BCRP protein expression increase (BCRP protein [9]; jejunum): 1.3 fold
- BCRP protein expression increase (BCRP protein [9]; kidney): 1.6 fold
- BCRP protein expression increase (BCRP protein [9]; liver): 1.6 fold

SMILES: CC[C@H]1OC(=O)C[C@@H](O)[C@H](C)[C@@H](O[C@@H]2O[C@H](C)[C@@H](O)[C@H](N(C)C)[C@H]2O)[C@@H](CCN2C[C@H](C)C[C@H](C)C2)C[C@@H](C)C(=O)/C=C/C(C)=C/[C@@H]1CO[C@@H]1O[C@H](C)[C@@H](O)[C@@H](OC)[C@H]1OC [tilmicosin]
- Transport by chicken BCRP (chicken BCRP): actively transported
